Source: PubChem BioAssay
Shown are actives, neighbours in structure and some others; about 5.9% of the full set was active somewhere.
KDM4C inh = blocks human GASC-1 (KDM4C) demethylase activity; GST-KDM4C 2-372, H3K9me3 peptide, LANCE TR-FRET; inhibition, % at 12.5 µM; 0.15% of 96,000 active; AID 720574;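 active = mean replicate inhibition above about 25%, with at least 55% of replicates also reaching it, limit read from the data, passing the limit was not always enough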
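Test system: N-terminal GST-fused human GASC-1 (KDM4C) fragment, residues 2-372; quantity: GASC-1 enzyme at 10 nM final in reaction; dosing: single dose; schedule: 30 min demethylation and 1 h detection at room temperature; signal: LANCE TR-FRET, excitation 340 nm, emissions 618 and 671 nm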
IDH1 R132H inh = IDH1 R132H (human) inhibition | AID 624101 | IDH1 R132H reductase, diaphorase/resazurin fluorescence, 60 min | O75874 | 0.18% of 70,000 active | inhibition, % at 10 µM; in the data active = inhibition above about 34%
Target sequence (O75874 whole entry R132H): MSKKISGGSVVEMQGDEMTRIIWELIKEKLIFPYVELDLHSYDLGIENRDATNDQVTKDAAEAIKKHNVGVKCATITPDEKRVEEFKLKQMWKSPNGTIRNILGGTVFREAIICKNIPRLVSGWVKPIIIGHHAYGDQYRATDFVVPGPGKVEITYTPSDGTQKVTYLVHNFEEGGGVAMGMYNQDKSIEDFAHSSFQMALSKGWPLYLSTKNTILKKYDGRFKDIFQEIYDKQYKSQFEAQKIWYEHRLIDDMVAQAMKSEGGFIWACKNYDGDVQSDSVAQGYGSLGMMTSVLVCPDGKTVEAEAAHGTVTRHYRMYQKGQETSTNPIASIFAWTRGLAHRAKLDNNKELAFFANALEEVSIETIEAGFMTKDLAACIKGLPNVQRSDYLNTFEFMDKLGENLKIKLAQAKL
Pf Dd2 growth = P. falciparum Dd2 growth inhibition; SYBR Green, 72 h; hits give low values; activity change, % at 10 µM; 2.3% of 94,000 active; in the data active = activity change below about -80%
Tcruzi prolif = blocks T. cruzi growth in NIH3T3 culture; T. cruzi beta-gal in NIH3T3, GalScreen luminescence, 90 h; inhibition, % at 8.34 µM; 5.9% of 77,000 active; AID 624255;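 active = mean inhibition above about 93%, with at least 55% of replicates each passing it, limit read from the data, passing the limit was not always enough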
Each line names hits and unclear results; the compound was inactive in the other large screens.

CC(C)CC#Cc1ccc2c(c1)O[C@H](CN(C)C(=O)c1ccccc1F)[C@H](C)CN([C@@H](C)CO)S2(=O)=O	Tcruzi prolif inconclusive
C[C@@H]1CN([C@H](C)CO)C(=O)c2cccc(NC(=O)CCCCCC(=O)Nc3ccccc3N)c2O[C@@H]1CN(C)C(=O)Nc1ccc(F)cc1	Pf Dd2 growth -86.4 (no result: IDH1 R132H inh, Tcruzi prolif)
CCCc1cn(CC[C@@H]2CC[C@@H](NS(=O)(=O)c3ccc(-c4ccccc4)cc3)[C@@H](CO)O2)nn1	Pf Dd2 growth -91
C[C@@H]1CCCCO[C@H](CN(C)Cc2ccccc2)[C@@H](C)CN([C@H](C)CO)C(=O)c2cc(NC(=O)CCCCCC(=O)Nc3ccccc3N)ccc2O1	Pf Dd2 growth -83 (no result: IDH1 R132H inh, Tcruzi prolif)
C[C@@H]1CN([C@@H](C)CO)C(=O)c2cc(NS(=O)(=O)c3ccc(Cl)cc3)ccc2O[C@H]1CN(C)Cc1ccc(C(F)(F)F)cc1	none
C[C@@H]1CCCCO[C@@H](CN(C)Cc2ccc3c(c2)OCO3)[C@@H](C)CN([C@H](C)CO)C(=O)c2cc(NC(=O)CCCCCC(=O)Nc3ccccc3N)ccc2O1	Pf Dd2 growth -85 (no result: Tcruzi prolif)
O=C(Nc1ccccc1)N1CCCCN2[C@@H](CO)[C@H](c3ccc(C#Cc4ccccc4)cc3)[C@@H]2C1	none (no result: IDH1 R132H inh)
N#C[C@@H]1[C@H](c2ccccc2-c2cccc(F)c2)[C@H](CO)N1C(=O)C1CC1	Pf Dd2 growth -83 (no result: IDH1 R132H inh, Tcruzi prolif)
O=C(Nc1cccc(S(=O)(=O)N2CCOCC2)c1)Nc1cccc(Cl)c1Cl	none (no result: KDM4C inh, Pf Dd2 growth, Tcruzi prolif)
CCCNC(=O)N1[C@@H](C#N)[C@H](c2ccccc2-c2ccccc2F)[C@@H]1CO	Pf Dd2 growth -89 (no result: IDH1 R132H inh, Tcruzi prolif)
CC(C)NC(=O)Nc1cccc2c1O[C@H](CN(C)C(=O)Nc1ccc(C(F)(F)F)cc1)[C@H](C)CN([C@@H](C)CO)C2=O	Pf Dd2 growth -85 (no result: IDH1 R132H inh)
O=C(C[C@H]1C=C[C@H](NC(=O)Cc2ccccn2)[C@H](CO)O1)NCCc1ccccc1	Pf Dd2 growth -92.4 (no result: IDH1 R132H inh, Tcruzi prolif)
O=C(c1ccc(F)cc1)N1CC(=O)N2[C@H](C1)[C@H](c1ccc(-c3cccnc3)cc1)[C@@H]2CO	none (no result: IDH1 R132H inh, Tcruzi prolif)
CC(C)C#Cc1ccc2c(c1)O[C@H](CN(C)Cc1ccccn1)[C@H](C)CN([C@@H](C)CO)S2(=O)=O	none (no result: KDM4C inh)
CCOc1cccc(/C=N/NC(=O)c2ccccc2O)c1OCC	none (no result: KDM4C inh, Pf Dd2 growth, Tcruzi prolif)
CN1C(=O)c2cc(NC(=O)Nc3ccccc3Cl)ccc2OC[C@H]2O[C@@H](CC(=O)O)CC[C@@H]21	KDM4C inh 49 (no result: IDH1 R132H inh)
CO[C@H]1CN(C)C(=O)c2ccc(NC(=O)c3ccc(-c4ccccc4)cc3)cc2OC[C@@H](C)NC[C@@H]1C	Pf Dd2 growth -92
Cc1ccc(S(=O)(=O)N(C)C[C@H]2OCCCC[C@H](C)Oc3ccc(NC(=O)NC4CCCCC4)cc3C(=O)N([C@@H](C)CO)C[C@@H]2C)cc1	Pf Dd2 growth inconclusive
C/C=C/c1ccc([C@H]2[C@@H](CO)N(CC3CCCCC3)[C@H]2CNC(C)C)cc1	none (no result: KDM4C inh, IDH1 R132H inh, Tcruzi prolif)
CC1(C)CC(=O)C2=C(C1)N(Cc1cccnc1)C(=O)C2(NC(=O)c1ccc(Cl)cc1Cl)C(F)(F)F (configuration not stated)	none (no result: KDM4C inh, Pf Dd2 growth, Tcruzi prolif)
COCC(=O)Nc1ccc2c(c1)[C@H]1C[C@@H](CC(=O)NCc3ccc(-c4ccccc4)cc3)O[C@@H](CO)[C@H]1O2	none
N#C[C@@H]1[C@H](c2ccc(C3=CCCC3)cc2)[C@H](CO)N1S(=O)(=O)c1cccc(F)c1	none (no result: IDH1 R132H inh)
C[C@@H]1CCCCO[C@@H](CN(C)Cc2ccc(Cl)c(Cl)c2)[C@H](C)CN([C@H](C)CO)C(=O)c2cc(NC(=O)Nc3ccc4c(c3)OCO4)ccc2O1	Pf Dd2 growth -87.5
C[C@H]1CN([C@@H](C)CO)C(=O)c2c(c3ccccc3n2C)-c2ccccc2CO[C@@H]1CN(C)Cc1cccc(C(F)(F)F)c1	Pf Dd2 growth -82 (no result: IDH1 R132H inh, Tcruzi prolif)
CCCN(C)C[C@H]1OCCCC[C@@H](C)Oc2ccc(NS(=O)(=O)c3ccc(C)cc3)cc2C(=O)N([C@H](C)CO)C[C@H]1C	Pf Dd2 growth -89.3 (no result: IDH1 R132H inh)
COc1ccc(NC(=O)Nc2ccc3c(c2)C(=O)N([C@H](C)CO)C[C@@H](C)[C@H](CN(C)S(=O)(=O)c2c(C)noc2C)OCCCC[C@@H](C)O3)cc1	Pf Dd2 growth -80.5 (no result: IDH1 R132H inh)
O=C(OCC1OC(Oc2ccc(O)cc2COC(=O)C2(O)C(O)CCC(=O)C2O)C(O)C(O)C1O)c1ccccc1 (configuration not stated)	IDH1 R132H inh 36.1 (no result: KDM4C inh, Pf Dd2 growth, Tcruzi prolif)
C[C@@H]1CN([C@@H](C)CO)C(=O)c2cccc(NC(=O)CCCCCC(=O)Nc3ccccc3N)c2O[C@H]1CN(C)CC1CCCCC1	Pf Dd2 growth -89 (no result: IDH1 R132H inh, Tcruzi prolif)
CCOC(=O)c1sc(NC(=O)c2cc3ncc(Br)cn3n2)c(C(=O)OCC)c1C	none (no result: KDM4C inh, Pf Dd2 growth, Tcruzi prolif)
C[C@@H]1CN([C@H](C)CO)C(=O)c2cccc(NC(=O)c3nc4ccccc4s3)c2O[C@@H]1CN(C)C(=O)Nc1ccc(C(F)(F)F)cc1	none (no result: IDH1 R132H inh)
